Experimental data as given in ChEMBL document CHEMBL3853352, “Anti-tubercular activities of 5,6,7,8-tetrahydrobenzo[4,5]thieno[2,3-d]pyrimidin-4-amine analogues endowed with high activity toward non-replicative Mycobacterium tuberculosis” (Bioorg Med Chem, 2016).
In brackets after ≈: the same amount, converted by molar mass.

Columns and labels:
[1] = test system: Mycobacterium tuberculosis; experiment: Antimycobacterial activity against Mycobacterium tuberculosis H37Rv after 7 days by MABA; type: functional; conditions: 168 h
How it was run: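 M. tuberculosis H37Rv inoculum taken from fresh LJ medium, resuspended in 7H9-S (7H9, 0.1% casitone, 0.5% glycerol, OADC), adjusted to McFarland No. 1 and diluted 1:20. Serial two-fold drug dilutions in 7H9-S, with growth and sterile controls. Incubated 7 days at 37 °C in normal atmosphere, then alamar blue added and incubated overnight. MIC = lowest concentration preventing the blue-to-pink change.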

[2] = test system: Mycobacterium tuberculosis; experiment: Antimycobacterial activity against dormant stage of Mycobacterium tuberculosis H37Rv assessed as reduction in bacterial growth under nutrient starved conditions at 10 ug/ml for 7 days measured after 28 days; type: functional
How it was run: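 H37Rv grown in 7H9/OADC, washed twice and resuspended in PBS, then held in sealed bottles at 37 °C for 6 weeks. Starved cultures exposed to compound at 10 ug/ml for 7 days. Cells diluted 10-fold serially to 10^-6 in 7H9/OADC and plated in triplicate. Incubated 28 days at 37 °C without agitation; wells with visible growth scored positive and MPN calculated.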

[3] = molecular target: T1, L-lysine-epsilon aminotransferase (Mycobacterium tuberculosis) (UniProt P9WQ77); experiment: Inhibition of Mycobacterium tuberculosis LAT at 25 uM
T1 sequence (whole entry): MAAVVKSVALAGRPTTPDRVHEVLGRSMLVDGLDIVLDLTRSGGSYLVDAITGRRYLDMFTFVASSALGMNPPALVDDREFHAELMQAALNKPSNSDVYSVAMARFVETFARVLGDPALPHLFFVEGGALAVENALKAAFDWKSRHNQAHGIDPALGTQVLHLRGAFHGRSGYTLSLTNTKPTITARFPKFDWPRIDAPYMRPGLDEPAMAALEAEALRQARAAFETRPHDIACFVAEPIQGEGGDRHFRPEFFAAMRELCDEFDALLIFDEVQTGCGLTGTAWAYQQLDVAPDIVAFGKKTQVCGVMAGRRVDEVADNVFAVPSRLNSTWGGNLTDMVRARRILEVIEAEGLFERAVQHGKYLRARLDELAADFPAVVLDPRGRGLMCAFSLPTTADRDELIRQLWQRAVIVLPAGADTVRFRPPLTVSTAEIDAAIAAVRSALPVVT

[4] = Inhibition of Mycobacterium tuberculosis ADH assessed as decrease in conversion of L-alanine to pyruvate by measuring NADH by spectrophotometry; design: species or system Mycobacterium tuberculosis H37Rv
How it was run: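 Mtb L-AlaDH oxidative deamination of L-alanine to pyruvate at 37 °C. NADH formation read at 340 nm. Compounds tested from 25 µM to 0.5 µM. Background read from the reaction mixture without enzyme. IC50 values calculated from the concentration series.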

[5] = Cytotoxicity against mouse RAW264.7 cells assessed as inhibition of cell proliferation at 50 ug/ml after 48 hrs by MTT assay; type: toxicity
How it was run: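 RAW 264.7 mouse macrophages grown in RPMI with 10% FBS and penicillin/streptomycin, then seeded at about 5000 cells/well on poly-L-lysine-coated plates. Pre-incubated 24 h at 37 °C, 5% CO2, then exposed to compound for 48 h. MTT (0.5 mg/ml) added for 3 h and formazan read at 595 nm.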

[6] = test system: Mycobacterium tuberculosis H37Rv; experiment: Inhibition of Mycobacterium tuberculosis ADH assessed as decrease in conversion of L-alanine to pyruvate at 25 uM by measuring NADH by spectrophotometry
[7] = test system: Mycobacterium tuberculosis; experiment: Antimycobacterial activity against Mycobacterium tuberculosis H37Rv after 6 days by resazurin assay; type: functional; conditions: 144 h
[8] = test system: Mycobacterium tuberculosis; experiment: Binding affinity to Mycobacterium tuberculosis ADH assessed as change in melting temperature by Sypro orange dye based differential scanning fluorimetry
How it was run: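 Thermal shift assay on Mtb L-AlaDH (100 µg/ml, 10 µl) in 100 mM HEPES-NaOH pH 7.8 with 6 µl of 15× Sypro Orange; compounds added in <10% DMSO. Samples equilibrated 3 min at 25 °C, then ramped to 95 °C in 0.1 °C steps. Tm taken as the lowest point of the first-derivative plot; shift measured against the native protein.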

Compound | MIC [1] [µM] | fold change (FC) [2] | inhibition [3] [%] | IC50 [4] [µM] | inhibition at 48 h, 50 ug/ml [5] [%] | inhibition [6] [%] | MIC [7] [µM] | ΔTm [8] [°C]
CCc1nc(Nc2ccc(Cl)cc2)c2c3c(sc2n1)CCCC3 | 18.2 (≈ 6.25 µg/mL) | >1 | < 50 | 4.94 | 15.6 | 50 | – | –
Cc1ccc(Nc2nc(C3CC3)nc3sc4c(c23)CCCC4)c(C)c1 | 71.5 (≈ 25 µg/mL) | >1 | < 50 | 9 | 23.9 | 50 | – | –
CCc1nc(NCc2ccccc2)c2c3c(sc2n1)CCCC3 | 38.6 (≈ 12.5 µg/mL) | >1 | < 50 | 6.03 | 7.05 | 50 | – | –
Cc1ccc(Nc2nc(-c3ccccc3)nc3sc4c(c23)CCCC4)c(C)c1 | 16.2 (≈ 6.25 µg/mL) | >1 | < 50 | 9.96 | 7.97 | 50 | – | –
CCc1nc(Nc2ccc(OC)cc2)c2c3c(sc2n1)CCCC3 | 73.7 (≈ 25 µg/mL) | >1 | < 50 | 4.68 | 15.2 | 50 | – | –
CCc1nc(Nc2ccccc2)c2c3c(sc2n1)CCCC3 | 20.2 (≈ 6.25 µg/mL) | >1 | < 50 | 15.1 | 7.82 | 50 | – | –
Cc1cccc(-c2nc(Nc3ccncn3)c3c(C)csc3n2)n1 | – | – | – | – | – | – | 0.76 (≈ 0.254 µg/mL) | –
CCc1nc(Nc2ccc(C)cc2)c2c3c(sc2n1)CCCC3 | 77.3 (≈ 25 µg/mL) | >1 | < 50 | 3.26 | 15.6 | 50 | – | –
Cc1ccc(C)c(Nc2nc(-c3ccccc3)nc3sc4c(c23)CCCC4)c1 | 2.02 (≈ 0.779 µg/mL) | >1 | < 50 | 5.82 | 3.23 | 50 | – | –
CCc1nc(Nc2ccc(Br)cc2)c2c3c(sc2n1)CCCC3 | 32.2 (≈ 12.5 µg/mL) | >1 | < 50 | 6.54 | 12.6 | 50 | – | –
Cc1ccc(Nc2nc(-c3ccccc3)nc3sc4c(c23)CCCC4)cc1 | 33.6 (≈ 12.5 µg/mL) | >1 | < 50 | 7.97 | 41.1 | 50 | – | –
c1ccc(CCNc2nc(-c3ccccc3)nc3sc4c(c23)CCCC4)cc1 | 64.8 (≈ 25 µg/mL) | >1 | < 50 | 5.6 | 24.6 | 50 | – | –
COc1ccc(Nc2nc(-c3ccccc3)nc3sc4c(c23)CCCC4)cc1 | 16.1 (≈ 6.25 µg/mL) | >1 | < 50 | 8.72 | 28.2 | 50 | – | –
c1ccc(CNc2nc(C3CC3)nc3sc4c(c23)CCCC4)cc1 | 18.6 (≈ 6.25 µg/mL) | >1 | < 50 | 4.23 | 23.1 | 50 | – | –
CCc1nc(Nc2c(C)cccc2C)c2c3c(sc2n1)CCCC3 | 18.5 (≈ 6.25 µg/mL) | >1 | < 50 | 5.02 | 26.5 | 50 | – | –
Cc1ccc(C)c(Nc2nc(C3CC3)nc3sc4c(c23)CCCC4)c1 | 35.8 (≈ 12.5 µg/mL) | >1 | < 50 | 2.07 | 16.3 | 50 | – | –
CCc1nc(NCCc2ccccc2)c2c3c(sc2n1)CCCC3 | 37 (≈ 12.5 µg/mL) | >1 | < 50 | 1.82 | 25.2 | 50 | – | 1.4
Brc1ccc(Nc2nc(-c3ccccc3)nc3sc4c(c23)CCCC4)cc1 | 28.6 (≈ 12.5 µg/mL) | >1 | < 50 | 8.7 | 20.4 | 50 | – | –
Cc1cccc(C)c1Nc1nc(C2CC2)nc2sc3c(c12)CCCC3 | 17.9 (≈ 6.25 µg/mL) | >1 | < 50 | 7.55 | 13.5 | 50 | – | –
